Assay results as given in PubChem BioAssay AID2445 (The Scripps Research Institute Molecular Screening Center, 2010).
Hit rate of the full screen: of about 320,000 compounds, about 200 (0.062%) were called active. This is one part of a sample in which actives are shown more often than they occur. Unmarked numbers belong to inactive results.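 The calls were made as follows: active = activation above that plate's cutoff, the mean activation of tested compounds plus 3 SD (cut at about 6.6% in these data, passing the limit was not always enough); inactive = the rest.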

Each molecule was assayed against Oxytocin receptor (Homo sapiens) (UniProt P30559) (assay: human OXTR potentiators, primary screen, fluorescence, CHO-OTR cells, Fluo-8 calcium (AID 2445)). Details: Fluo-8 calcium fluorescence, potentiator mode, at 3 µM, active compounds read high, 0% = oxytocin EC15, 100% = EC100.
Oxytocin receptor (Homo sapiens), sequence (P30559 whole entry, looked up): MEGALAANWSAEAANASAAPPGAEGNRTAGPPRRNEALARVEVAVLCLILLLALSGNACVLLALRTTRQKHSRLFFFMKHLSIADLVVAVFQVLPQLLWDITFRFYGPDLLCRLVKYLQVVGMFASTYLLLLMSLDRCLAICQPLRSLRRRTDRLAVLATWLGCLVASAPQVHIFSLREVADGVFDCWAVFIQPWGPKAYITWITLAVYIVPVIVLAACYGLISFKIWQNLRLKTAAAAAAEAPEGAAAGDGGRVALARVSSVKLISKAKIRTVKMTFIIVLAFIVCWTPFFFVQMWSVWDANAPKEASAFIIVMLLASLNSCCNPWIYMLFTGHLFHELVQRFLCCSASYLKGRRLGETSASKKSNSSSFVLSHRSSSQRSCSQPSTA
In short: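 Assay system: CHO cell line stably expressing human OTR | Also added: Oxytocin at about EC15, sub-maximal agonist stimulus | Times: Compound 6 min at room temperature before oxytocin, 100 s read | Measured by: Fluo-8 intracellular calcium fluorescence, ex 470-495, em 515-575 nm | Controls: EC15 oxytocin alone as 0%, 75 nM oxytocin as 100%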
`O=S1(=O)CCOC[C@H](CC2CCCCC2)N1Cc1ccc(F)cc1` showed an activation of 0.09%. `NC(=O)C1CC(=O)N(c2ccc(OCC(=O)NCc3ccccc3)cc2)C1` (centres undefined) was tested, and the activation was 2.9%. With `CC(C)Oc1ccccc1C(=O)NC(CO)C(=O)O` (centres undefined) the activation was 7%. Molecule `O=C(COC(=O)c1cc(=O)[nH]c2ccccc12)Nc1nc(-c2cccc(Br)c2)cs1` has an activation of 2.69%. With `COc1cc(S(=O)(=O)N2CCN(C(=O)C3CC3)CC2)ccc1NC(C)=O` the activation was 5.54%. Work on `C=CCNC(=O)c1ccc2c3n(nc2c1)-c1ccc(C)cc1CO3` yielded an activation of -15.6%. Molecule `CCCCCCSc1ccc(-c2nc3ccc(Cl)cn3c2NCc2ccccc2)cc1` has an activation of -4.96%. Work on `COc1cc(OC)cc(C(=O)N[C@H](C(=O)NNC(=O)c2ccc(Br)cc2)C(C)C)c1` yielded an activation of 0.41%. In the case of `CNc1nnc(-c2ccco2)s1`, the activation is reported as 11.7% (active). For `Cc1cccc(OCC(O)CN2CCN(S(=O)(=O)c3ccc(C)cc3C)CC2)c1` (centres undefined), the activation was -12%. `COc1ccc(NC(=O)CCNS(=O)(=O)c2ccc3c(c2)c(=O)n(C)c(=O)n3C)cc1OC` gave an activation of -4.46%. `Cc1ccsc1CNn1cnnc1SCc1ccccc1F` showed an activation of -4.45%. `Nc1cc(OC(=O)c2ccccc2Br)nn1S(=O)(=O)c1ccccc1` gave an activation of -18.3%. In the case of `COc1cc(NC(=O)COC(=O)c2ccc([N+](=O)[O-])s2)cc(OC)c1OC`, the activation is reported as -5.07%. `Cc1ccc(N2C(=O)C3C(c4ccccc4)(C2=O)C3(c2ccccc2)c2ccccc2)cc1` (centres undefined) showed an activation of -5.54%. Work on `Cc1ccc(-n2ncc3c2CC(C)(C)CC3NC(=O)CCc2cnn(C)c2)cc1` (centres undefined) yielded an activation of -3.78%. `O=C(OCCN1C(=O)c2ccccc2C1=O)[C@@H]1CC(O)CN1S(=O)(=O)c1ccccc1[N+](=O)[O-]` (some centres undefined) showed an activation of -5.05%. Molecule `CN(C)c1cc(N)c2ccccc2n1` (tested in a mixture with another compound) has an activation of -14.8%. `COc1ccc2c(c1)CC[C@@H]1[C@@H]2CC[C@]2(C)C(=O)CC[C@@H]12` showed an activation of -6.25%. With `Cc1ccccc1CCN(CC(=O)NC1CCCCC1)C(=O)c1csnn1` the activation was -12.1%. `[O-][n+]1ccc(OCc2ccccc2)cc1` was tested, and the activation was -0.76%. `CCS(=O)(=O)n1nc(-c2ccccc2)nc1SCc1ccccc1` gave an activation of 0.8%. `O=C(O)CCCCOn1ccnc1` was tested, and the activation was 3.24%. `O=C(Cn1cc(C(F)(F)F)ccc1=O)Nc1ccc2c(c1)OCCO2` gave an activation of 2.63%. Work on `CN1C(=O)[C@H]2[C@@H](C3CC3)N3C(=O)CN(Cc4ccccc4)C(=O)[C@@]3(C)[C@H]2C1=O` yielded an activation of -2.37%. For `Cc1c(Cl)cccc1NC(=O)[C@@]1(CC(=O)O)CC(/C=C/c2ccccc2)=NO1`, the activation was -10.7%. With `CCCCNc1c(-c2cccc(Sc3ccc(OC)cc3)c2)nc2ccccn12` the activation was -2.7%. In the case of `O=C(CN(Cc1ccccc1)C(=O)CCC(=O)Nc1ccccn1)NCCc1ccccc1`, the activation is reported as -8.23%. Work on `Cc1ccc(S(=O)(=O)Nc2nc(CN3CCOCC3)nc3sc(C)c(C)c23)cc1` yielded an activation of 4.74%.
